Tests used:
[1] = test system: HCT-116; experiment: Cell cycle arrest in human HCT116 cells assessed as accumulation at G2 phase at 7.5 uM after 24 hrs by propidium iodide staining-based flow cytometric method (reference value: 26.10%); type: functional
[2] = test system: A549; experiment: Antiproliferative activity against human A549 cells after 48 hrs by MTT assay; type: functional, cell-based; details: A549, 48 h
In short: (§1)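 Cells seeded at 3×10³/well and grown 24 h, then exposed 48 h to six final concentrations, twofold steps down from 30. MTT (5 mg/mL) was added for 2–4 h at 37 °C. Supernatant was removed, formazan dissolved in DMSO, and OD read at 570 nm. Results are given as IC50, or as percent inhibition where IC50 exceeds the top concentration. At least three runs.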

[3] = test system: A2780S; experiment: Antiproliferative activity against human A2780S cells at 15 uM after 48 hrs by MTT assay relative to control; type: functional; in short: as §1
[4] = test system: CT26; experiment: Antiproliferative activity against mouse CT26 cells after 48 hrs by MTT assay; type: functional, cell-based; details: CT26, 48 h; in short: as §1
[5] = test system: A2780S; experiment: Antiproliferative activity against human A2780S cells at 7.5 uM after 48 hrs by MTT assay relative to control; type: functional; in short: as §1
[6] = test system: HCT-116; experiment: Induction of apoptosis in human HCT116 cells assessed as viable cells at 12.5 uM after 24 hrs by annexin V-FITC/propidium iodide staining-based flow cytometric method (reference value: 93.48%); type: functional; details: HCT-116, 24 h, read-out: Activity
In short: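 HCT116 cells seeded at 1×10⁶ cells/mL in 6-well plates for 24 h, then exposed to 0, 7.5, 10 or 12.5 μM for a further 24 h or 48 h. Cells washed twice in PBS, then stained with Annexin V-FITC plus PI (100 μg/mL stock) in binding buffer (10 mM HEPES, pH 7.4, 2.5 mM CaCl₂) for 30 min at room temperature in the dark. Early and late apoptotic fractions gated by flow cytometry.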

[7] = test system: HCT-116; experiment: Cell cycle arrest in human HCT116 cells assessed as accumulation at sub G1 phase at 12.5 uM after 48 hrs by propidium iodide staining-based flow cytometric method (reference value: 0.86%); type: functional

- IC50 [2]: 18.3 µM
- IC50 [4]: 9.5 µM
Structure (SMILES): C[C@@H]1Oc2ccc3ccccc3c2[C@@H]2[C@@H]1C=C(C=O)[C@@H](C)[C@]21C(=O)Nc2ccccc21
- Activity [1]: 28.5%
- inhibition at 15 µM [3]: 61.7 to 72.4%
- inhibition at 7.5 µM [5]: 50 to 58.1%
- viability at 12.5 µM [6]: 46.6%
- Activity [7]: 64.26%

Reference: ChEMBL document CHEMBL4000211, “Discovery of novel polycyclic spiro-fused carbocyclicoxindole-based anticancer agents” (Eur J Med Chem, 2017)
